Compound activity deposited in PubChem BioAssay by Broad Institute.
A selection: hits, their analogues and other compounds. The true share with any hit is near 1.9%.
CFTR F508del cor = CFTR F508del correction in bronchial cells | CFBE cells, YFP halide quenching; stimulated with forskolin plus potentiator P3; % fluorescence drop versus neutral controls | activity (quench increase), % at 7.58 µM | 350,000 tested, 0.36% active | AID 720511;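 active means mean added fluorescence quench of at least 8% versus neutral control, with both replicates also reaching 8%; inconclusive means only one of the mean or replicate conditions met; inactive means mean below 8% and not both replicates reaching 8%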;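 further: cells transiently co-express mutant CFTR-F508del with the halide-sensitive YFP; corrector assay measuring rescue of mutant channel to the surface after 24 h compound exposure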
DENV2 CPE rescue = inhibitors of DENV2 cytopathic effect | DENV2-infected cells, cytopathic effect rescue, plate reader | CPE inhibition, % at 9.99 µM | 350,000 tested, 1.7% active | AID 651640; in the data active means CPE inhibition above about 20%, passing the limit was not always enough; inconclusive means no clear call, values can overlap the other calls; tested in BHK-21 cells;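 further: 0% = median of neutral control wells and 100% = median of positive control wells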
Cneo AK release = causes C. neoformans cell lysis; lysis activity, % at 15 µM; 360,000 tested, 0.2% active; adenylate kinase release luminescence, 4 h; normalised: neutral wells 0, clomiphene wells 100;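 active means mean lysis activity across replicates of at least 80%, whatever share of replicates individually reach that level; inactive means mean lysis activity below 80%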
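Schedule: static 4 h at 37 °C with compound, 1 h detection; system: C. neoformans cells; benchmarks: Clomiphene as positive control; buffer or medium: fresh YPD medium; measure: luminescence rise reflecting yeast cell lysis; measured by: luminescent adenylate kinase detection reagent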
FN deposition inh = fibronectin deposition inhibition; inhibition, % at 12.6 µM; 350,000 tested, 0.086% active; AH1F fibroblasts, Alexa488-fibronectin deposition fluorescence, overnight;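 active means mean inhibition across replicates of 30% or more, regardless of how many single replicates reach that level; inconclusive means mean under 30% yet at least half of replicates reach 30%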;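 further: positive control wells lacked labelled fibronectin entirely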
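Material: AH1F fibroblast monolayer depositing Alexa488-labelled fibronectin into matrix | Input: 10000 AH1F cells/well | Medium: DMEM plus 2% serum, read in PBS | Reagent: Alexa488-fibronectin, 24 nM final in well | Compound dosing: One dose per compound, pinned | Schedule: 1 h adhesion, overnight exposure | Measured by: Fluorescence at 485 nm excitation, 525 nm emission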
Xi reactivation = X-chromosome reactivation activator | XiGFP mouse fibroblasts, % GFP-positive cells imaging, 3 d; cells co-treated with 5-aza-dC sensitizer; scaled so ellipticine positive control = 100% | activation, % at 7.58 µM | 360,000 tested, 0.055% active | AID 743238;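 active means mean normalized replicate activation at least 10% and every replicate at or above 10%; inconclusive means only one of the two criteria met; inactive means mean below 10% and not all replicates reach 10%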;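 further: 0% = median of on-plate neutral control wells and 100% = ellipticine 6 µM median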
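System: XiGFP fibroblasts, SV40-immortalized. Medium: DMEM plus 5-aza-dC sensitizer. Doses: single point. Timing: 3 d treatment, 15 min room-temperature fixation. Control set: ellipticine 6 µM.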
PGC1a acetyl inh = modulators of PGC1a acetylation | U2OS PGC1a acetylation, AlphaScreen anti-acetyl-lysine; with virally co-expressed GCN5 acetyltransferase | inhibition, % at 15.6 µM | 350,000 tested, 0.17% active | AID 651687;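 active means every replicate shows inhibition of at least 40%; inconclusive means mean inhibition at least 40% but some replicate below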;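 further: 0% = neutral control wells and 100% = positive control wells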
An asterisk follows results filed as active.

Screening CC(=O)N(C)C[C@@H]1Oc2cc(Br)ccc2S(=O)(=O)N([C@H](C)CO)C[C@H]1C returned CFTR F508del cor 0.0, DENV2 CPE rescue -10.2, Cneo AK release -4.2, FN deposition inh -5.1, Xi reactivation -0.2 and PGC1a acetyl inh 8.2.
COc1ccc(S(=O)(=O)Nc2ccc3c(c2)CC(=O)N([C@H](C)CO)C[C@@H](C)[C@H](CN(C)S(=O)(=O)c2ccccc2)O3)cc1 was read as CFTR F508del cor -3.4, DENV2 CPE rescue -5.9, Cneo AK release -0.9, Xi reactivation -0.7 and PGC1a acetyl inh 6.4.
CC(=O)N[C@H]1CC[C@H](CCNC(=O)C2CCC2)O[C@@H]1CO was read as CFTR F508del cor 3.8, DENV2 CPE rescue -15.7, Cneo AK release 101.0*, FN deposition inh -5.7, Xi reactivation 0.7 and PGC1a acetyl inh -19.8.
Screening COc1ccc(S(=O)(=O)Nc2ccc3c(c2)C(=O)N([C@H](C)CO)C[C@@H](C)[C@H](CN(C)Cc2ccc(C(=O)O)cc2)O3)cc1 returned CFTR F508del cor -1.2, DENV2 CPE rescue -4.1, Cneo AK release -4.2, FN deposition inh -6.2, Xi reactivation 0.0 and PGC1a acetyl inh -4.4.
`COc1ccc(S(=O)(=O)N2CCCCCC2)cc1NC(=O)Cc1cccc(C(F)(F)F)c1` gave DENV2 CPE rescue 110.6*, Cneo AK release -0.7, FN deposition inh 3.2, Xi reactivation 0.0 and PGC1a acetyl inh -0.8.
For COc1ccc(/C=N\NC(=O)c2ccc(-c3ccccc3)cc2)cc1COC(C)=O the results were CFTR F508del cor 1.9, DENV2 CPE rescue 55.6*, Cneo AK release -0.8, FN deposition inh 2.6, Xi reactivation 0.2 and PGC1a acetyl inh -1.0.
For O=C(CSc1nc2ccccc2n1-c1ccccc1)Nc1ncc(Cl)cc1Cl the results were CFTR F508del cor 8.7*, DENV2 CPE rescue -0.5, Cneo AK release 0.1, FN deposition inh 12.2 and Xi reactivation 0.0.
COCC(=O)N1CCCCN2[C@H](CO)[C@H](c3ccc(C#Cc4ccc(OC)cc4)cc3)[C@@H]2C1 was read as CFTR F508del cor -2.8, DENV2 CPE rescue 39.5*, Cneo AK release -2.6, Xi reactivation 0.2 and PGC1a acetyl inh 0.8.
For O=C1CCCCN1CC(=O)N1CCCC(Nc2ccc(F)c(F)c2)C1 (stereo not drawn) the results were CFTR F508del cor -0.2, DENV2 CPE rescue 10.7, Cneo AK release 0.0, FN deposition inh 6.1, Xi reactivation 0.2 and PGC1a acetyl inh 15.4.
Screening O=C(CNC(=O)c1ccccc1)OCC(=O)c1ccccc1Cl returned CFTR F508del cor 1.5, DENV2 CPE rescue 28.4*, Cneo AK release 0.4, Xi reactivation 0.0 and PGC1a acetyl inh -2.9.
`Cc1noc(C)c1S(=O)(=O)Nc1ccc2c(c1)C(=O)N([C@H](C)CO)C[C@@H](C)[C@H](CN(C)C(=O)NC1CCCCC1)OCCCC[C@@H](C)O2` gave CFTR F508del cor 3.1, DENV2 CPE rescue -4.9, Cneo AK release -0.7 and Xi reactivation -1.1.
Screening C[C@@H]1CN([C@@H](C)CO)C(=O)Cc2cc(NS(=O)(=O)c3cn(C)cn3)ccc2O[C@@H]1CN(C)Cc1ccc(Cl)c(Cl)c1 returned CFTR F508del cor 2.6, DENV2 CPE rescue -4.8, Cneo AK release -2.6, Xi reactivation -0.9 and PGC1a acetyl inh -3.0.
Screening COCCCNC(=O)Cn1ccc(NC(=O)OCc2ccccc2)nc1=O returned CFTR F508del cor 1.7, Cneo AK release -0.4, FN deposition inh 1.5, Xi reactivation 0.0 and PGC1a acetyl inh 10.9.
`COc1ccc2c3c([nH]c2c1)[C@H](CO)N(C(=O)Nc1ccc(F)cc1)CC31CN(CC2CC2)C1` gave CFTR F508del cor 0.2, DENV2 CPE rescue 29.2*, Xi reactivation inconclusive and PGC1a acetyl inh -14.4.
`COc1ccc(NC(=O)Nc2ccc3c(c2)C(=O)N([C@H](C)CO)C[C@@H](C)[C@H](CN(C)S(=O)(=O)c2ccc(Cl)cc2)O3)cc1` gave CFTR F508del cor -0.3, DENV2 CPE rescue 68.4*, Cneo AK release -0.4, Xi reactivation 0.0 and PGC1a acetyl inh -5.3.
`CCC(=O)Nc1ccc2c(c1)OC[C@H](C)N(CCC(F)(F)F)C[C@@H](C)[C@H](OC)CN(C)C2=O` gave DENV2 CPE rescue 24.1*, Cneo AK release 1.5, FN deposition inh -8.3 and Xi reactivation 0.4.
`O=C(c1cccnc1)N1CC2(C1)[C@H](c1ccccc1)[C@@H](CO)N2Cc1cccnc1` gave CFTR F508del cor 3.1, DENV2 CPE rescue -5.1, FN deposition inh -6.5 and Xi reactivation 0.1.
`Cc1cccc(S(=O)(=O)N2C[C@H]3[C@@H](c4ccccc42)[C@@H](CO)N3C(=O)c2ccccc2)c1` gave CFTR F508del cor -0.8, DENV2 CPE rescue 57.2*, Cneo AK release -3.3, FN deposition inh 2.8, Xi reactivation -0.1 and PGC1a acetyl inh -3.6.
`CC(C)(C)S(=O)N1Cc2cc(C(=O)O)nc(-c3cccc(C#CCC4CCCC4)c3)c2[C@H]1CCO` (stereo partly drawn) gave FN deposition inh -9.1 and Xi reactivation 0.0.
Cc1nn(C2CCS(=O)(=O)C2)c2nc(C3CC3)cc(C(=O)Nc3cccc(C#N)c3)c12 (stereo not drawn) was read as CFTR F508del cor 8.7*, DENV2 CPE rescue 4.6, Cneo AK release -0.2, FN deposition inh -6.6, Xi reactivation -0.1 and PGC1a acetyl inh -4.5.
`CCS(=O)(=O)Nc1ccc2c(c1)C(=O)N(C)C[C@@H](OC)[C@@H](C)CN(CC1CCCC1)[C@H](C)CO2` gave CFTR F508del cor -0.6, Cneo AK release -3.1, FN deposition inh -2.9, Xi reactivation 0.4 and PGC1a acetyl inh -3.1.
`CC(=O)N[C@H]1CC[C@@H](CC(=O)NCc2ccc(Cl)cc2)O[C@@H]1CO` gave CFTR F508del cor 1.3, DENV2 CPE rescue 3.7, Cneo AK release -1.4, Xi reactivation -0.3 and PGC1a acetyl inh 1.7.
For C[C@H]1CN([C@@H](C)CO)C(=O)c2cc(C#CC3CCCCC3)cnc2O[C@@H]1CN(C)Cc1ccncc1 the results were CFTR F508del cor 1.7, DENV2 CPE rescue 2.7, Cneo AK release 5.4, Xi reactivation -0.8 and PGC1a acetyl inh -5.8.
